The Ki is a dissociation constant, usually derived from enzyme kinetics or from competition with a known ligand. A word on the IC50: it is the point on the concentration scale where inhibition reaches its midpoint.

Assay [1] deals with T1, Procathepsin L (Homo sapiens, UniProt P07711). The assay is described as follows: Inhibition of human cathepsin L. The procedure, abridged: (§1)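 Cathepsin L assay on Cbz-Phe-Arg-AMC 5 µM. […] Second-order constant k2nd taken as kinac/Ki.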
Target sequence in this assay (P07711 whole entry): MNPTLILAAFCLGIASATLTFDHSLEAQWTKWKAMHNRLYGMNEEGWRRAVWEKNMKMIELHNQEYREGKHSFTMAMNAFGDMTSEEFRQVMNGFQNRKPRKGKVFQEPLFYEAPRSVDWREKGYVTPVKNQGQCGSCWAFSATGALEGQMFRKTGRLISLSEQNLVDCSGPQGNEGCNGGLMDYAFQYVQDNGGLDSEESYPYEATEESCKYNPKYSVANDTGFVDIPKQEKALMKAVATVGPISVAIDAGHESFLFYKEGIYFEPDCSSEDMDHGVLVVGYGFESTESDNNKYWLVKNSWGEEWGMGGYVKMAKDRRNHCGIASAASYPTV
Assay [2] is described as follows: Selectivity ratio of Ki for Plasmodium falciparum recombinant falcipain-2 to Ki for Trypanosoma brucei rhodesiense rhodesain.
The target of another assay is T2, Falcipain 2 (Plasmodium falciparum, UniProt Q9N6S8).
T2 sequence (Q9N6S8 whole entry): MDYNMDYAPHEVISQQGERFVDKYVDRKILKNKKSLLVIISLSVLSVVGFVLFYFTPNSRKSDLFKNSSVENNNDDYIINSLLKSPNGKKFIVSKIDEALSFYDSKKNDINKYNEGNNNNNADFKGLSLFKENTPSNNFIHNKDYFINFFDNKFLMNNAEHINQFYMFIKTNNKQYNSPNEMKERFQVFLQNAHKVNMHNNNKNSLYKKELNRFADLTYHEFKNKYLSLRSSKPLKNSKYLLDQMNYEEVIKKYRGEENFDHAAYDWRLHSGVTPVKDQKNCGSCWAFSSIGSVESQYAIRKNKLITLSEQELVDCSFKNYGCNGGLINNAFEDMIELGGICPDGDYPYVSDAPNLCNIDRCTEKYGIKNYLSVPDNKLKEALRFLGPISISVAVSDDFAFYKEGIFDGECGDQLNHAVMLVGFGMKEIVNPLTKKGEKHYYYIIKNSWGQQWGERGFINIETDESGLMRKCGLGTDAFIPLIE
The assay can be described thus: Inhibition of Plasmodium falciparum recombinant falcipain-2 after 10 min.

The next assay deals with Cathepsin B (Homo sapiens, UniProt P07858). The assay is described as follows: Inhibition of human cathepsin B.
The subject of the next assay is Plasmodium falciparum. The assay can be described thus: Antiplasmodial activity against Plasmodium falciparum FCBR infected in human erythrocytes assessed as parasite viability. The note with it: FCBR/Columbia. It is filed as functional, organism-based. The method, boiled down:
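P. falciparum FCBR kept in human A Rh+ erythrocytes, RPMI 1640 with 25 mM HEPES, 20 mM bicarbonate, 0.5% AlbuMAX I, 2.5% hematocrit, 37 °C, 94% N2/1% O2/5% CO2. Early-stage parasites plated at 1% parasitemia with compound (DMSO stock diluted 10-fold in 50% ethanol), 100-0.0488 µM, quadruplicates. Ethanol-only negative and 2 µM chloroquine positive controls. Viability assayed by a published method.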

Another assay concerns the target Rhodesain (Trypanosoma brucei rhodesiense, UniProt Q95PM0). The assay is described as follows: Inhibition of Trypanosoma brucei rhodesiense rhodesain after 10 mins. The procedure, abridged: (§2)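 Rhodesain with Cbz-Phe-Arg-AMC 10 µM in 100 mM sodium acetate pH 5.5, 10 mM DTT. Fluorescence (ex 365/em 460 nm) read continuously for 10 min at increasing inhibitor levels, duplicate runs. Kiapp and kinac from hyperbolic kobs fit, corrected to Ki using Km 0.9 µM. k2nd as kinac/Ki, or from kobs/[I] when linear. Dixon plot if time-independent.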

Assay [3] addresses T1, Procathepsin L. The assay can be described thus: Ratio of Kinact to Ki for human cathepsin L. The procedure, abridged:
as §1
Target sequence in this assay (P07711 114-333 limits assumed): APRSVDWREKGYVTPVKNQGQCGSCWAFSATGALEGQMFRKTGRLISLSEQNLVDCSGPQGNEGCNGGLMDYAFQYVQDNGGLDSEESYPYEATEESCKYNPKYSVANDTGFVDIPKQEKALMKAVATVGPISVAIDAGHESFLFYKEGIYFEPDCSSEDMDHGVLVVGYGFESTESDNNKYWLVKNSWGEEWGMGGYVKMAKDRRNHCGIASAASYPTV

The target of assay [4] is T3, Falcipain 2 (Plasmodium falciparum) (UniProt Q9N6S8).
T3 sequence (whole entry): T2 sequence (Q9N6S8 whole entry)
The assay can be described thus: Ratio of Kinact to Ki for Plasmodium falciparum recombinant falcipain-2 after 10 min.

Assay [5] concerns the target Rhodesain (Trypanosoma brucei rhodesiense) (UniProt Q95PM0). The assay can be described thus: Ratio of Kinact to Ki for Trypanosoma brucei rhodesiense rhodesain after 10 mins. The method, boiled down:
as §2

Rhodesain, sequence (Q95PM0 whole entry): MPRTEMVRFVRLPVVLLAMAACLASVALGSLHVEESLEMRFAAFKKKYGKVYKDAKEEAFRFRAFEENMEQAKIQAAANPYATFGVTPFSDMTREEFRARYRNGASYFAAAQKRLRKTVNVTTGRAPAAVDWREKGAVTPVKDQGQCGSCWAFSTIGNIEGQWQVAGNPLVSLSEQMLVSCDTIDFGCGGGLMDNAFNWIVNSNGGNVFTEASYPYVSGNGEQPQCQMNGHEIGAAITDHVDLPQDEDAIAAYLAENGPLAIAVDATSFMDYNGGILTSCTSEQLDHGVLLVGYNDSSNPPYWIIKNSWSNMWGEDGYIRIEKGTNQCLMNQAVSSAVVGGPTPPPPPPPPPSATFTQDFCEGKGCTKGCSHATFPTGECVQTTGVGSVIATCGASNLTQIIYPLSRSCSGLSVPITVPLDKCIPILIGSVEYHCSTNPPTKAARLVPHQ
Rhodesain (Trypanosoma brucei rhodesiense), sequence (Q95PM0 1-450): as the sequence (Q95PM0 whole entry) above

With `COC(=O)/C=C/CNC(=O)CN1C(=O)[C@@H](COC(=O)NC2CCCCC2)N=C(c2ccccc2)c2ccccc21`, the Ki at Procathepsin L [1] turned out to be 76.5 µM; on Falcipain 2, 89 µM; on Cathepsin B, 12.4 µM. The Ratio Ki in [2] stood at 5. The Activity result in the assay on Plasmodium falciparum is “Dose-dependent effect”.

For the compound `COC(=O)/C=C/CNC(=O)CN1C(=O)[C@@H](COC(=O)Nc2cccc3ccccc23)N=C(c2ccccc2)c2ccccc21`, the Ki at Procathepsin L [1] was found to be 12.2 µM; at Rhodesain, 0.93 µM; at Falcipain 2, 3.48 µM; at Cathepsin B, 25 µM. In assay [2], the Ratio Ki was 5. Further, the IC50 in the assay on Plasmodium falciparum amounted to 17.6 µM. Moreover, the Ratio at Procathepsin L [3] came to 6400.

For `COC(=O)/C=C/[C@H](CC(C)C)NC(=O)CN1C(=O)[C@@H](COC(=O)Nc2ccc(Cl)cc2C(F)(F)F)N=C(c2ccccc2)c2ccccc21`, the Ki is above 150 µM at Procathepsin L [1], 0.87 µM on Rhodesain, 2.22 µM on Falcipain 2 and 39.1 µM on Cathepsin B. Further, the Ratio in [4] was determined as 18000; in assay [5], 36000. Further, in assay [2], the Ratio Ki turned out to be 5. Also, in the assay on Plasmodium falciparum, the IC50 turned out to be 26.9 µM.

On to `COC(=O)/C=C/CNC(=O)CN1C(=O)[C@@H](COC(=O)Nc2ccc(Cl)cc2C(F)(F)F)N=C(c2ccc(Br)cc2)c2ccccc21`, for which the Ki was above 150 µM at Procathepsin L [1], 0.47 µM at Rhodesain, 1.56 µM on Falcipain 2 and above 150 µM at Cathepsin B. In addition, the Ratio in [4] was found to be 24500; in assay [5] it was 46000. Further, the Ratio Ki in assay [2] was 5. In addition, in the assay on Plasmodium falciparum, the IC50 came to 6.33 µM.

Turning to `COC(=O)/C=C/CNC(=O)CN1C(=O)[C@@H](COC(=O)Nc2ccc(Cl)cc2C(F)(F)F)N=C(c2ccccc2)c2cc(Cl)ccc21`, the Ki on Procathepsin L [1] worked out at 29.8 µM; on Rhodesain it was 0.087 µM; on Falcipain 2, 0.46 µM; at Cathepsin B, 6.1 µM. Moreover, the results for the Ratio in [4] and in assay [5] were 76000 and 220000, respectively. Besides, the Ratio Ki in assay [2] is 5. Besides, in the assay with Plasmodium falciparum, the IC50 stood at 28.9 µM.

As to `COC(=O)/C=C/CNC(=O)CN1C(=O)[C@@H](COC(=O)Nc2ccc(OC)cc2)N=C(c2ccccc2)c2ccccc21`, the inhibitory constant (Ki) came to 12 µM on Procathepsin L [1], 4.3 µM at Rhodesain, 15.1 µM on Falcipain 2 and 2.23 µM at Cathepsin B. Also, the Ratio Ki in [2] was found to be 5. In addition, in the assay on Plasmodium falciparum, the IC50 stood at 33.1 µM. Moreover, the Ratio at Procathepsin L [3] turned out to be 12500.

In the case of `CCCCNC(=O)OC[C@H]1N=C(c2ccccc2)c2ccccc2N(CC(=O)NC/C=C/C(=O)OC)C1=O`, the Ki is 2.7 µM at Procathepsin L [1], above 100 µM at Falcipain 2 and 20.4 µM at Cathepsin B. Further, the Ratio Ki in [2] came out at 5. Moreover, the Activity result with Plasmodium falciparum is “Dose-dependent effect”. Moreover, the Ratio at Procathepsin L [3] came out at 9400.

In the case of `CC(C)C[C@H](NC(=O)[C@H]1O[C@@H]1C(=O)O)C(=O)NCCCCN=C(N)N`, the Ratio in assay [4] was 1.59e+06.

Regarding `COC(=O)/C=C/CNC(=O)CN1C(=O)[C@@H](COC(=O)Nc2ccc(Cl)cc2C(F)(F)F)N=C(c2ccccc2)c2ccccc21`, the results for the Ratio in assay [4] and in [5] were 3.57e+06 and 34600, respectively. For the same compound, the Ki at Rhodesain worked out at 0.81 µM; on Falcipain 2, 0.017 µM. The Ratio Ki in [2] was found to be 5.

In the case of `COC(=O)/C=C/CNC(=O)CN1C(=O)[C@@H](COC(=O)NC23CC4CC(CC(C4)C2)C3)N=C(c2ccccc2)c2ccccc21`, the Ki stood at 65 µM at Procathepsin L [1], 0.0026 µM at Rhodesain, 0.014 µM on Falcipain 2 and 13.7 µM on Cathepsin B. In addition, the figures for the Ratio (in assay [4]; in assay [5]; at Procathepsin L [3]) were 1.16e+06, 4.62e+06 and 550, respectively. Moreover, the Ratio Ki in assay [2] was determined as 5. For the same compound, the IC50 in the assay with Plasmodium falciparum turned out to be 10.7 µM.

In the case of `COC(=O)/C=C/CNC(=O)CN1C(=O)[C@@H](COC(=O)Nc2ccc(Cl)cc2C(F)(F)F)N=C(c2ccc(OC)cc2)c2ccccc21`, the Ki on Procathepsin L [1] was 59.9 µM; on Falcipain 2, above 100 µM; at Cathepsin B it was 10.9 µM. Besides, the Ratio Ki in assay [2] is 5.

Regarding `C=CCNC(=O)CN1C(=O)[C@@H](CO)N=C(c2ccccc2)c2ccccc21`, the Ratio Ki in [2] worked out at 5. Further, the Activity result with Plasmodium falciparum is “Dose-dependent effect”.

These data come from ChEMBL document CHEMBL1177686, “Constrained peptidomimetics as antiplasmodial falcipain-2 inhibitors” (Bioorg Med Chem, 2010).
